pIC50: −log10 of the molar value.
Tests used:
human MET kinase domain [1] = molecular target: T1, human MET kinase domain (Homo sapiens, UniProt P08581); experiment: MET kinase radiometric filter-binding assay; type: biochemical; details: versus ATP
human MET kinase domain [2] = molecular target: T1, human MET kinase domain; experiment: MET kinase spin column assay; type: biochemical; details: from Koff
DU145 cells = experiment: HGF induced cell scattering assay; type: cell-based; details: 0.01–10 μM, HGF 20 ng/ml, 48 h, colony counts
Summary of the method: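 DU145 cells (2 × 10^3/well) were plated on poly-D-lysine and given test compound (0.4 % DMSO), then immediately human HGF (20 ng/ml). After 48 h at 37 °C, cells were fixed in 2 % formaldehyde and stained with Alexa488-phalloidin plus propidium iodide. Colonies (≥ 4 cells) were counted by laser-scanning microplate cytometry.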

MV4-11 cells = experiment: In vitro anti-proliferative activity for MV4-11 cells; type: cell-based; details: Homo sapiens, MV4-11, read-out: in vitro anti-proliferative activity IC50
[3] = molecular target: MET phosphorylation in S114 xenograft tumors (Homo sapiens, UniProt P08581); experiment: In vivo MET target inhibition in S114 xenograft tumors; parameters: species or system mouse
Summary of the method: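 Subcutaneous tumors from S114 cells (NIH3T3-derived murine line engineered to express human MET and HGF) in nude mice. Test compound in 10 % acacia, single oral dose. Dose response read 2 h post-dose (n = 8 per dose group, 4 studies pooled); 12 mg/kg time course over 24 h. Tumor phospho-MET measured by MSD ELISA relative to vehicle group, with pharmacokinetic analysis alongside.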

Pharmacokinetics in mice = details: mouse, in vivo, oral
[4] = Pharmacokinetics in non-human primate; details: in vivo, oral
U-87MG xenograft = experiment: Anti-tumor growth activity, xenograft model; type: in vivo, mouse; details: MET autocrine model, oral
Summary of the method: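 U-87MG xenografts were grown in nude mice. Test compound in 10 % acacia was given orally twice daily, either continuously or intermittently. The 5/2 schedule (5 dosing days, 2 off) ran for 4 cycles; the 9/5 schedule (9 dosing days, 5 off) ran for 2 cycles. Tumour growth was compared with vehicle controls.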

KP4 xenograft = experiment: Anti-tumor growth activity, xenograft model; type: in vivo, mouse; details: KP4, MET autocrine model, oral
Summary of the method: (§1)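 Xenografts were grown in athymic or CD-1 nude mice. Test compound was formulated in 10 % acacia and given orally twice daily without interruption. Tumour growth was compared with a vehicle-treated control group.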

MKN45 xenograft = experiment: Anti-tumor growth activity, xenograft model; type: in vivo, mouse; details: MKN45, very high MET gene amplification, oral
Summary of the method: as §1

H441 xenograft = experiment: Anti-tumor growth activity, xenograft model; type: in vivo, mouse; details: H441, MET over-expression, oral
Summary of the method: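 H441 xenografts were grown in nude mice. Test compound in 10 % acacia was given orally twice daily, either continuously or on intermittent schedules. The 5/2 schedule (5 dosing days, 2 drug-free days) ran for 6 cycles; the 9/5 schedule (9 dosing days, 5 drug-free days) ran for 3 cycles. Tumour growth was compared with vehicle controls.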

H1993 xenograft = experiment: Anti-tumor growth activity, xenograft model; type: in vivo, mouse; details: H1993, co-express MET and MST1R, oral
Summary of the method: as §1

HT29 xenograft = experiment: Anti-tumor growth activity, xenograft model; type: in vivo, mouse; details: HT29, co-express MET and MST1R, oral
Summary of the method: as §1

MV4-11 xenograft = experiment: Anti-tumor growth activity, xenograft model; type: in vivo, mouse; details: MV4-11, FLT3-activating mutation, oral
Summary of the method: (§2)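 Nude mice (athymic or CD-1) carried H1299 orthotopic tumours or MV4-11 xenografts. Test compound was formulated in 10 % acacia and given orally.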

H1299 orthotopic model = experiment: Anti-tumor growth activity, orthotopic model of NSCLC; type: in vivo, mouse; details: AXL over-expression, oral
Summary of the method: as §2

U-87MG xenograft tumors = experiment: Multiplexed immunofluorescence tumor tissue imaging of U-87MG xenograft tumors; type: in vivo, mouse; details: 12 mg/kg once daily, 28 days, vs vehicle
Summary of the method: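 Mice bearing U-87MG xenografts received test compound orally (10 % acacia) at 1.3 or 12 mg/kg once daily for 28 days, or vehicle. Tumours were then excised and fixed in Zinc-Tris. One panel stained […], CD31, Ki67 and TUNEL; the other stained Hoechst, CD31, GLUT1 and smooth muscle actin. Staining was quantified by imaging.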

ALK = ALK (Homo sapiens, UniProt Q9UM73); experiment: Biochemical screening against 442 kinases
LTK = LTK (Homo sapiens, UniProt P29376); experiment: Biochemical screening against 442 kinases
[5] = S114 xenograft, 2 h after dose, oral, 4 studies
[6] = S114 xenograft, plasma concentration, 2 h after dose

MET phosphorylation in S114 xenograft tumors, sequence (P08581 25-1390): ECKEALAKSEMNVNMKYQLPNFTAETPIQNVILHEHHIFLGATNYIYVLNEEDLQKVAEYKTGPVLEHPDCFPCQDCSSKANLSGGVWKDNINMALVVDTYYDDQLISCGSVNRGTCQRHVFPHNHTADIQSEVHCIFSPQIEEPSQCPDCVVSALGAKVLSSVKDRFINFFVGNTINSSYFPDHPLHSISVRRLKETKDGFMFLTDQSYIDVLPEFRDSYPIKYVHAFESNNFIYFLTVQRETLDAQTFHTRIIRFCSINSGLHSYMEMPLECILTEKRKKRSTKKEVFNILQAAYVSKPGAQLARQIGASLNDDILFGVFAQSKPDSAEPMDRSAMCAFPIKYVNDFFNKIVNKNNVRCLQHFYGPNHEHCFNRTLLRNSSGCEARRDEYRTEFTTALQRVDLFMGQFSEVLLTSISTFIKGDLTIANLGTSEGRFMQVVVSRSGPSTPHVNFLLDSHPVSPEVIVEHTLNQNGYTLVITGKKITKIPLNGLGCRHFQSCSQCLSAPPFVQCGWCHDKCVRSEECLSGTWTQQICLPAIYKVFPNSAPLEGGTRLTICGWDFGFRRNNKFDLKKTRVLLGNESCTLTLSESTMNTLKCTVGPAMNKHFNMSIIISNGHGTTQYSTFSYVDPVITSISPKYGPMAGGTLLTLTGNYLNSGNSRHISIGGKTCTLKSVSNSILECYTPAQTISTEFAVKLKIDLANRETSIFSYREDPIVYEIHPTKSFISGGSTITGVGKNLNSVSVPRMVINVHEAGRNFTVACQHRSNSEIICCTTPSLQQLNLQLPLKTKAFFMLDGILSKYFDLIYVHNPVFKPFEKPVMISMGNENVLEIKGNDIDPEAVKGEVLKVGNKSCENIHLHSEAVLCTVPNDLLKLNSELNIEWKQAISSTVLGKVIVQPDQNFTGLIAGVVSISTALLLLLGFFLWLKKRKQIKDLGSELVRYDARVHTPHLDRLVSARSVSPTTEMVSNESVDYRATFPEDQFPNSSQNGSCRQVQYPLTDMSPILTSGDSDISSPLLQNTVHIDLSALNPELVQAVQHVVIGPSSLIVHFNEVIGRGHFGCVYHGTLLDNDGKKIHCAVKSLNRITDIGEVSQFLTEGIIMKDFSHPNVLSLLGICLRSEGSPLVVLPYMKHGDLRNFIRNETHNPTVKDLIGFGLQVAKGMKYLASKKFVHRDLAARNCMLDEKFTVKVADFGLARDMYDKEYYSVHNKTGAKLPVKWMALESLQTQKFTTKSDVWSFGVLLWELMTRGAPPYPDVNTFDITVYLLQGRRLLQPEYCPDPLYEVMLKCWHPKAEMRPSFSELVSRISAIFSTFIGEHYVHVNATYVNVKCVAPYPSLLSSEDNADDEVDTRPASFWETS
T1 sequence (P08581 1078-1345 limits assumed): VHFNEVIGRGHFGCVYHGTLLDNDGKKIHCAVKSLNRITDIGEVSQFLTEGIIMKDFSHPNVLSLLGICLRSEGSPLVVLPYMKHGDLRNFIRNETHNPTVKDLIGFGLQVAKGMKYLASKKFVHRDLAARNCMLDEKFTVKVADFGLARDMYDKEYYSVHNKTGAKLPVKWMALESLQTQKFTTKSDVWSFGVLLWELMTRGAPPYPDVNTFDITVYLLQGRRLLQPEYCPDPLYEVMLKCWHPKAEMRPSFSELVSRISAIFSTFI
ALK, sequence (Q9UM73 19-1620): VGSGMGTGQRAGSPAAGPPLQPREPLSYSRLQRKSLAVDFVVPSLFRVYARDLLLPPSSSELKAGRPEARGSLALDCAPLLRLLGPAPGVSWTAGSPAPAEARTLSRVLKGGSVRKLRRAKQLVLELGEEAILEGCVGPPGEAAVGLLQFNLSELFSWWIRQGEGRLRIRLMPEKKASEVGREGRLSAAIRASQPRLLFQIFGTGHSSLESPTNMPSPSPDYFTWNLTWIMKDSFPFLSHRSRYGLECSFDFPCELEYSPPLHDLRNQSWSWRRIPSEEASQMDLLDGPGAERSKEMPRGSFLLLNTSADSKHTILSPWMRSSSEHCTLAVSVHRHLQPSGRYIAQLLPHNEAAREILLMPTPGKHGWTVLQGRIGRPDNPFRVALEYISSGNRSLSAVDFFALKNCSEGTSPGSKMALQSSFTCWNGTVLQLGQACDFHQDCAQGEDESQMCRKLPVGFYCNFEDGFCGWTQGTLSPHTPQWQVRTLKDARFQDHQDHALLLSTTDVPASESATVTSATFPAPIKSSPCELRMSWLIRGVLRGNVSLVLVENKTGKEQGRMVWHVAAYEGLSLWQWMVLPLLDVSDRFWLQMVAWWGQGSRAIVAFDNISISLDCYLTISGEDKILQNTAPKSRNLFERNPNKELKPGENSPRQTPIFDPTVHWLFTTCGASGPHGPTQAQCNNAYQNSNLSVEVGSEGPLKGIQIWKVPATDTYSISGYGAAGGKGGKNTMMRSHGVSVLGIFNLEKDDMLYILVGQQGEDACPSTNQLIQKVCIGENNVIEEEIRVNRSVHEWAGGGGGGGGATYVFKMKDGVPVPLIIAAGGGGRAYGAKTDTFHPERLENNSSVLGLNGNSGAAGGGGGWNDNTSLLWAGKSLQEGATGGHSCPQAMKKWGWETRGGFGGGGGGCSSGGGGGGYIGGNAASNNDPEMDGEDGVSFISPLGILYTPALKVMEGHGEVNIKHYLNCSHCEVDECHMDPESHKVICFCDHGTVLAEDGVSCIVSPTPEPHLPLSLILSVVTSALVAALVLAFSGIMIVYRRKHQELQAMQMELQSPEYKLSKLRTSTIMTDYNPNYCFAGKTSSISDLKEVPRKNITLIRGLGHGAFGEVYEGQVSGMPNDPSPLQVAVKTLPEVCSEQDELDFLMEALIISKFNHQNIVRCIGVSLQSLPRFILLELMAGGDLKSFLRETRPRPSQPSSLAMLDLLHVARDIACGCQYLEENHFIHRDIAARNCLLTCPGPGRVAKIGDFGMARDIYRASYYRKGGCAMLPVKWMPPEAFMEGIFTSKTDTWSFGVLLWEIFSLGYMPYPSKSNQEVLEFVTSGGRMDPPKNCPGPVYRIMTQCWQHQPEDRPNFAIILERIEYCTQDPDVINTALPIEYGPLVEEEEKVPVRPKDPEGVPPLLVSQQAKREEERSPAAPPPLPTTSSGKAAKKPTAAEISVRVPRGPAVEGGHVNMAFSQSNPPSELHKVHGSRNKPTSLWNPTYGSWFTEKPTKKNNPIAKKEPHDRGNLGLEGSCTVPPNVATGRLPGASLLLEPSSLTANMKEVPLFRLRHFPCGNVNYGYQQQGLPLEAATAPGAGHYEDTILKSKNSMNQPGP
LTK, sequence (P29376 17-864): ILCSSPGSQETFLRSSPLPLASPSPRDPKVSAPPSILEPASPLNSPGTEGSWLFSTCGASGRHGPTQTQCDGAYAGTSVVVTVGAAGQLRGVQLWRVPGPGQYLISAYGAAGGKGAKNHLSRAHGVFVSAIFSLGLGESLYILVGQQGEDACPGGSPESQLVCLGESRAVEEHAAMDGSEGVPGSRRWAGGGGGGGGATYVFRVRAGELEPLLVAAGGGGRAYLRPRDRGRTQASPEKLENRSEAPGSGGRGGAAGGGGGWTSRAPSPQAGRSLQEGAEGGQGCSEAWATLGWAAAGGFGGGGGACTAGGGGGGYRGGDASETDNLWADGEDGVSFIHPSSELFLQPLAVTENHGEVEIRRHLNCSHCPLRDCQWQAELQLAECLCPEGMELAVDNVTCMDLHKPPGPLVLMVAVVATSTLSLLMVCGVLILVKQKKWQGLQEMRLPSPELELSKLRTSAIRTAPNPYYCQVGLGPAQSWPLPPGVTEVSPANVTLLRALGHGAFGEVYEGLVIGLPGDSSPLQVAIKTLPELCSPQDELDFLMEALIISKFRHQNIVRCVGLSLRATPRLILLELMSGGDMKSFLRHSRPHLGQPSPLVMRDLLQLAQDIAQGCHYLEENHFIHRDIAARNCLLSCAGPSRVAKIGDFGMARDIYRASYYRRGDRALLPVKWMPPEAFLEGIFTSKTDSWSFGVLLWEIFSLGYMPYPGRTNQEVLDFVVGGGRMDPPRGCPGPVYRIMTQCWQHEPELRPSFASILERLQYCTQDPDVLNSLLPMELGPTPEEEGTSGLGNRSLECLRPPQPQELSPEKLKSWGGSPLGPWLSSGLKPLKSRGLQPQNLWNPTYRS

mode of inhibition (human MET kinase domain [1]): competitive | half-life (t1/2) (human MET kinase domain [2]): 8.75 h | pIC50 (MV4-11 cells): 8.40 | p-MET inhibition in tumors by 16 h ([3]; S114 xenograft, 12 mg/kg oral, 16 h): no p-MET inhibition was observed | inhibition of p-MET ([3]; S114 xenograft, 12 mg/kg oral, at 2 h and maintained up to 8 h): Ninety-five percent | composite TED50 (50 % target inhibition dose) [3, 5]: 1.2 mg/kg | composite TED90 (90 % target inhibition dose) [3, 5]: 7.4 mg/kg | inhibition of MET phosphorylation ([3]; S114 xenograft, 2 h post-treatment, single 50-mg/kg dose, oral): 98% | TEC50 (the concentration that inhibited 50 % MET phosphorylation) [3, 6]: 0.2 µM | TEC90 (the concentration that inhibited 90 % MET phosphorylation) [3, 6]: 2 µM | inhibition at 12 mg/kg ([3]; mouse, po, read-out: inhibition of p-MET): 95% | half-life (Pharmacokinetics in mice): 2.9 h | half-life [4]: 14.3 h | activity against ALK (ALK): does not have significant activity | activity against LTK (LTK): does not have significant activity
Compound: Cc1ccc(C(=O)Nc2ccc(Oc3cc4cnn(C)c4cc3-c3cn[nH]c3)c(F)c2)c(=O)n1-c1ccc(F)cc1 [LY2801653, N-(3-fluoro-4-{[1-methyl-6-(1H-pyrazol-4-yl)-1H-indazol-5 yl]oxy}phenyl)-1-(4-fluorophenyl)-6-methyl-2-oxo-1,2-dihydropyridine-3-carboxamide]
effect on HGF-induced DU-145 cell scattering (DU145 cells): completely blocked | anti-tumor growth effect (U-87MG xenograft): significant anti-tumor growth effect | anti-tumor growth effect (KP4 xenograft): significant anti-tumor growth effect | anti-tumor growth effect (MKN45 xenograft): significant anti-tumor growth effect | anti-tumor growth effect (H441 xenograft): significant anti-tumor growth effect | tumor activity in xenograft model (H1993 xenograft): demonstrates tumor activity | tumor activity in xenograft model (HT29 xenograft): demonstrates tumor activity | in vivo anti-tumor growth activity (MV4-11 xenograft): in vivo anti-tumor growth activity | in vivo anti-tumor growth activity (H1299 orthotopic model): in vivo anti-tumor growth activity | GLUT1 expression (U-87MG xenograft tumors): decrease in GLUT1 expression | apoptotic area (U-87MG xenograft tumors): significantly reduced apoptotic area | pericyte coverage of vessels (U-87MG xenograft tumors): increase in pericyte coverage of vessels

Reference: publication PMC3717159 (Investigational New Drugs, 2012)
